Here are results for seven compounds from ChEMBL document CHEMBL3272249, “Esters of N-tert-butylarterenol. Long-acting new bronchodilators with reduced cardiac effects” (J Med Chem, 1976).

The test system of data set [1] is Canis familiaris. The data set can be described thus: Cardiotoxicity in spontaneously respiring dog assessed as time of increase in heart rate at 4 to 8 mg/kg, iv relative to control. It counts as toxicity, organism-based, Canis lupus familiaris. Also noted: dose 4-8 mg/kg, route intravenous. As to conditions: in vivo. Put shortly: (§1)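 Anesthetized, spontaneously respiring dogs. Heart rate was taken from a lead II EKG, and blood pressure from the right femoral artery by transducer. The increase in heart rate (beats/min) was scored on a graded scale with more than 4 dogs per dose, and its duration was recorded. Drugs were dissolved fresh in distilled water, diluted in physiological saline and kept on ice.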

Data set [2] concerns Canis familiaris. The data set can be described thus: Bronchodilator activity in dog assessed as time of inhibition of carbachol or histamine-induced bronchoconstriction at 4 to 8 mg/kg, iv relative to control. It counts as functional, Canis lupus familiaris. The note with it: dose mg/kg 4-8. In short, it runs like this:
(§2)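 Dog airway model: anesthetized, cannulated via a nonbreathing valve, with airway pressure changes recorded after iv carbachol (2–4 μg/kg) or histamine diphosphate (20–50 μg/kg) challenge, each agonist in different animals. Compounds were given iv, intraduodenally or intratracheally from fresh aqueous stocks diluted in saline. Duration (h) of inhibition of induced bronchoconstriction was followed, and the two agonist datasets were pooled.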

Data set [3] concerns Canis familiaris. Description: Bronchodilator activity in dog assessed as time of inhibition of carbachol or histamine-induced bronchoconstriction at 200 to 400 mg/kg, id relative to control. In kind it is functional, Canis lupus familiaris. The note with it: dose mg/kg 200-400; route intraduodenal. In short, it runs like this:
as §2

In data set [4] the test system is Canis familiaris. Description: Bronchodilator activity in dog assessed as time of inhibition of carbachol or histamine-induced bronchoconstriction at 380 mg/kg, it relative to control. It counts as functional, Canis lupus familiaris. The note with it: route endotracheal. In short, it runs like this: as §2
The subject of data set [5] is Canis familiaris. The data set can be described thus: Cardiotoxicity in spontaneously respiring dog assessed as degree of increase in heart rate at 4 to 8 mg/kg, iv relative to control. It counts as toxicity, organism-based, Canis lupus familiaris. The arrangement: dose 4-8 mg/kg, route intravenous. The note with it: in vivo. Put shortly: as §1
Data set [6] deals with Canis familiaris. Description: Bronchodilator activity in dog assessed as degree of inhibition of carbachol or histamine-induced bronchoconstriction at 4 to 8 mg/kg, iv relative to control. As to conditions: dose mg/kg 4-8. It counts as functional, Canis lupus familiaris. In short, it runs like this:
(§3)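 Anesthetized dogs, trachea cannulated with a nonbreathing valve. Bronchoconstriction induced by iv carbachol (2–4 μg/kg) or histamine diphosphate (20–50 μg/kg) in separate animals, and airway pressure recorded by transducer. Drug stocks were made fresh in distilled water, diluted in saline and kept on ice. Read-out was percent inhibition of control constriction, averaged over at least three dogs per dose at the higher dose. Carbachol and histamine data were combined.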

The subject of data set [7] is Canis familiaris. Description: Bronchodilator activity in dog assessed as degree of inhibition of carbachol or histamine-induced bronchoconstriction at 200 to 400 mg/kg, id relative to control. It counts as functional, Canis lupus familiaris. The note with it: dose mg/kg 200-400; route intraduodenal. Put shortly: as §3
Data set [8] relates to Canis familiaris. The data set can be described thus: Bronchodilator activity in dog assessed as degree of inhibition of carbachol or histamine-induced bronchoconstriction at 380 mg/kg, it relative to control. In kind it is functional. The note with it: Canis lupus familiaris, route endotracheal. In short, it runs like this:
as §3

For data set [9], the system named is Canis familiaris. Description: Bronchodilator activity in dog assessed as time of inhibition of carbachol or histamine-induced bronchoconstriction at 5 mg/kg, iv relative to control. It counts as functional, Canis lupus familiaris. Put shortly: (§4)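 Anesthetized dogs with an airway cannula and a nonbreathing valve. Bronchoconstriction was induced by iv carbachol (2–4 μg/kg) or histamine diphosphate (20–50 μg/kg) and read as change in airway pressure by transducer. Each compound was tested against both agonists in different dogs, and the results were combined and averaged. Effect is % inhibition of control constriction, with at least three dogs per dose. Drugs were dissolved fresh in distilled water, diluted in saline and kept on ice.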

Data set [10] concerns Canis familiaris. The data set can be described thus: Bronchodilator activity in dog assessed as degree of inhibition of carbachol or histamine-induced bronchoconstriction at 5 mg/kg, iv relative to control. In kind it is functional. The note with it: Canis lupus familiaris. Put shortly: as §3
Data set [11] deals with Canis familiaris. The data set can be described thus: Bronchodilator activity in dog assessed as time of inhibition of carbachol or histamine-induced bronchoconstriction at 5 to 10 mg/kg, iv relative to control. In kind it is functional, Canis lupus familiaris. As to conditions: dose mg/kg 5-10. In short, it runs like this:
as §4

The subject of data set [12] is Canis familiaris. Description: Bronchodilator activity in dog assessed as degree of inhibition of carbachol or histamine-induced bronchoconstriction at 5 to 10 mg/kg, iv relative to control. In kind it is functional, Canis lupus familiaris. The note with it: dose mg/kg 5-10. Put shortly:
as §3

Data set [13] relates to Canis familiaris. Description: Cardiotoxicity in spontaneously respiring dog assessed as degree of increase in heart rate at 100 to 200 mg/kg, iv relative to control. It counts as toxicity, organism-based, Canis lupus familiaris. The arrangement: dose 100-200 mg/kg, route intravenous. As to conditions: in vivo. In short, it runs like this: as §1
Data set [14] relates to Canis familiaris. The data set can be described thus: Bronchodilator activity in dog assessed as time of inhibition of carbachol or histamine-induced bronchoconstriction at 100 to 200 mg/kg, iv relative to control. In kind it is functional, Canis lupus familiaris. As to conditions: dose mg/kg 100-200. Put shortly:
as §2

Data set [15] deals with Canis familiaris. Description: Bronchodilator activity in dog assessed as time of inhibition of carbachol or histamine-induced bronchoconstriction at 300 to 1200 mg/kg, it relative to control. In kind it is functional, Canis lupus familiaris. The note with it: dose mg/kg 300-1200; route endotracheal. Put shortly:
as §2

In data set [16] the test system is Canis familiaris. The data set can be described thus: Bronchodilator activity in dog assessed as degree of inhibition of carbachol or histamine-induced bronchoconstriction at 100 to 200 mg/kg, iv relative to control. In kind it is functional, Canis lupus familiaris. The note with it: dose mg/kg 100-200. Put shortly: as §3
Data set [17] has as its system Canis familiaris. Description: Bronchodilator activity in dog assessed as degree of inhibition of carbachol or histamine-induced bronchoconstriction at 300 to 1200 mg/kg, it relative to control. It counts as functional, Canis lupus familiaris. The note with it: dose mg/kg 300-1200; route endotracheal. In short, it runs like this:
as §3

The test system of data set [18] is Canis familiaris. Description: Bronchodilator activity in dog assessed as time of inhibition of carbachol or histamine-induced bronchoconstriction at 25 to 100 mg/kg, iv relative to control. In kind it is functional, Canis lupus familiaris. The note with it: dose mg/kg 25-100. In short, it runs like this: as §2
For data set [19], the system named is Canis familiaris. Description: Bronchodilator activity in dog assessed as degree of inhibition of carbachol or histamine-induced bronchoconstriction at 25 to 100 mg/kg, iv relative to control. It counts as functional, Canis lupus familiaris. The note with it: dose mg/kg 25-100. Put shortly: as §3
Data set [20] concerns Canis familiaris. The data set can be described thus: Bronchodilator activity in dog assessed as time of inhibition of carbachol or histamine-induced bronchoconstriction at 25 to 50 mg/kg, iv relative to control. In kind it is functional, Canis lupus familiaris. As to conditions: dose mg/kg 25-50. Put shortly:
as §2

In data set [21] the test system is Canis familiaris. The data set can be described thus: Bronchodilator activity in dog assessed as time of inhibition of carbachol or histamine-induced bronchoconstriction at 520 to 1040 mg/kg, it relative to control. It counts as functional, Canis lupus familiaris. The note with it: dose mg/kg 520-1040; route endotracheal. Put shortly:
as §4

The test system of data set [22] is Canis familiaris. Description: Bronchodilator activity in dog assessed as degree of inhibition of carbachol or histamine-induced bronchoconstriction at 25 to 50 mg/kg, iv relative to control. The note with it: dose mg/kg 25-50. It counts as functional, Canis lupus familiaris. Put shortly: as §3
For data set [23], the system named is Canis familiaris. Description: Bronchodilator activity in dog assessed as degree of inhibition of carbachol or histamine-induced bronchoconstriction at 520 to 1040 mg/kg, it relative to control. It counts as functional, Canis lupus familiaris. The note with it: dose mg/kg 520-1040; route endotracheal. Put shortly: as §3

As a reminder, the inhibition in vivo is the percentage by which the read-out fell short of the control. Take `CCCC(=O)Oc1ccc([C@@H](O)CNC(C)(C)C)cc1OC(=O)CCC.Cl`: the Time with Canis familiaris [1] was less than 1 h; in the data set with Canis familiaris [2], less than 2 h; in the data set on Canis familiaris [3] it was more than 3 h; with Canis familiaris [4], less than 2 h. For the same compound, in the data set on Canis familiaris [5], the Activity stood at 20 beats/min. Moreover, the “inhibition (INH)” value in the data set on Canis familiaris [6] and with Canis familiaris [7] was more than 70% each time. Moreover, in the data set with Canis familiaris [8], the inhibition in vivo at 380 mg/kg was more than 70%.

As to `CC(C)C(=O)Oc1ccc([C@@H](O)CNC(C)(C)C)cc1OC(=O)C(C)C.Cl`, the Time in the data set on Canis familiaris [9] is less than 0.5 h. Also, in the data set on Canis familiaris [10], the inhibition in vivo at 5 mg/kg worked out at 20%.

Turning to `CCC(C)C(=O)Oc1ccc([C@@H](O)CNC(C)(C)C)cc1OC(=O)C(C)CC.Cl` (stereo not given in full), in the data set on Canis familiaris [11], the Time was less than 1 h. The “inhibition (INH)” value in the data set with Canis familiaris [12] is listed as 45%.

Turning to `CCCC(C)(C)C(=O)Oc1ccc([C@@H](O)CNC(C)(C)C)cc1OC(=O)C(C)(C)CCC.CS(=O)(=O)O`, the Time in the data set on Canis familiaris [11] was less than 1 h. The “inhibition (INH)” value in the data set with Canis familiaris [12] worked out at 45%.

In the case of `CS(=O)(=O)O.Cc1ccccc1C(=O)Oc1ccc([C@@H](O)CNC(C)(C)C)cc1OC(=O)c1ccccc1C`, the Activity with Canis familiaris [13] is recorded as 20%. For the same compound, the Time in the data set on Canis familiaris [14] is less than 4 h; with Canis familiaris [15] it was less than 3 h. Besides, the “inhibition (INH)” value in the data set on Canis familiaris [16] and with Canis familiaris [17] was 20% throughout.

Regarding `COc1ccc(CC(=O)Oc2ccc([C@@H](O)CNC(C)(C)C)cc2OC(=O)Cc2ccc(OC)cc2)cc1.Cl`, the Time with Canis familiaris [18] is 2 h. Besides, the “inhibition (INH)” value with Canis familiaris [19] is on record as more than 70%.

Turning to `CS(=O)(=O)O.Cc1ccc(C(=O)Oc2ccc([C@@H](O)CNC(C)(C)C)cc2OC(=O)c2ccccc2)cc1`, the Time in the data set with Canis familiaris [20] and in the data set on Canis familiaris [21] was 2 h each time. Moreover, the “inhibition (INH)” value with Canis familiaris [22] was more than 70%; in the data set with Canis familiaris [23] it was 45%.
